{
  "source": "ChEMBL document CHEMBL5712901",
  "about": "“DOT1L inhibition blocks multiple myeloma cell proliferation by suppressing IRF4-MYC signaling” (2019)",
  "key": {"MM1.S [1]": {"test_system": "MM1.S", "assay": "Upregulation of CCDC74B gene in human MM1.S cells at 1 uM for 6 days by", "assay_type": "functional, cell-based", "details": "time 6.0 day"}, "MM1.S [2]": {"test_system": "MM1.S", "assay": "Upregulation of HLA-DMB gene in human MM1.S cells at 1 uM for 6 days by", "assay_type": "functional, cell-based", "details": "time 6.0 day", "how_it_was_run": "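Human myeloma lines RPMI-8226 and MM.1S exposed to 1 μM DOT1L inhibitor, or DMSO, for 6 days. Whole-genome expression profiled on gene expression microarray.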"}},
  "note": "Activity calls are given as the source filed them. No cut-off for these calls is given here.",
  "data": [
    {"smiles": "CC(C)N(CCCNC(=O)Nc1ccc(C(C)(C)C)cc1)C[C@H]1O[C@@H](n2cc(Br)c3c(N)ncnc32)[C@H](O)[C@@H]1O", "values": [
      {"measurement": "Activity", "setting": "MM1.S [1]", "value": "Active"},
      {"measurement": "Activity", "setting": "MM1.S [2]", "value": "Active"}
    ]}
  ]
}
